Calls of active or inactive are those of the source. The rule behind the calls is not given here.
Columns and labels:
HepG2 [1] = experiment: Induction of apoptosis in human HepG2 cells assessed as viable cells at 1 uM incubated for 24 hrs by annexin V-FITC and PI staining based flow cytometry analysis (reference value: 94.2 %); assay type: functional; settings: read-out: Activity
Summary of the method: (§1)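 Cells seeded at 2×10^5 per well and treated 24 h with 1.0, 2.0 or 4.0 µM, or DMSO. Harvested, washed twice in cold PBS, resuspended at 1×10^5 cells/mL in buffer. Stained with Annexin V-FITC plus propidium iodide for 15 min at room temperature in the dark, then analysed by flow cytometry.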

RAW264.7 [2] = experiment: Inhibition of NF-kappaB in mouse RAW264.7 cells assessed as reduction in LPS-induced p65 nuclear translocation at 4 uM pretreated with LPS for 15 mins followed by compound addition and measured after 2 hrs by DAPI staining based fluorescence microscopy; assay type: cell-based; settings: time 135.0 min
Summary of the method: (§2)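 RAW264.7 exposed to LPS (1 µg/mL) for 15 min, then 4.0 µM compound for 2 h. Fixed at room temperature and blocked with 3% BSA. Anti-p65 (1:200) overnight at 4 °C, then secondary (1:200) for 30 min at room temperature. Nuclei stained with DAPI for 15 min; imaged on a high-content fluorescence system. Repeated three times.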

HepG2 [3] = experiment: Induction of apoptosis in human HepG2 cells assessed as late apoptotic cells at 4 uM incubated for 24 hrs by annexin V-FITC and PI staining based flow cytometry analysis (reference value: 4.8 %); assay type: functional; summary of the method: as §1
RAW264.7 [4] = experiment: Antiinflammatory activity against mouse RAW264.7 cells assessed as LPS-induced TNF-alpha at 5 uM pretreated for 2 hrs followed by LPS stimulation and measured after 22 hrs by ELISA (reference value: 0 %); assay type: functional; settings: time 24 hrs
HepG2 [5] = experiment: Induction of apoptosis in human HepG2 cells assessed as viable cells at 4 uM incubated for 24 hrs by annexin V-FITC and PI staining based flow cytometry analysis (reference value: 94.2 %); assay type: functional; settings: read-out: Activity; summary of the method: as §1
SMMC-7721 [6] = experiment: Induction of apoptosis in human SMMC-7721 cells assessed as viable cells at 4 uM incubated for 24 hrs by annexin V-FITC and PI staining based flow cytometry analysis (reference value: 93.3 %); assay type: functional; settings: read-out: Activity; summary of the method: as §1
RAW264.7 [7] = experiment: Inhibition of NF-kappaB in mouse RAW264.7 cells assessed as reduction in LPS-induced ERK phosphorylation at 1 to 4 uM incubated for 1 hr followed by LPS stimulation and measured after 30 mins by Western blot analysis; assay type: cell-based; settings: dose 1-4 µM
Summary of the method: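 RAW264.7 incubated 1 h with compound (1.0, 2.0, 4.0 µM), then LPS 1.0 µg/mL for 30 min before extraction. Lysates blotted to nitrocellulose and probed overnight at 4 °C for total and phospho forms of p65, IκBα, Akt, ERK1/2, JNK and p38; secondary antibody 2 h at room temperature. ECL detection, normalized to GAPDH, mean ± SD of triplicate tests.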

SMMC-7721 [8] = experiment: Induction of apoptosis in human SMMC-7721 cells assessed as viable cells at 1 uM incubated for 24 hrs by annexin V-FITC and PI staining based flow cytometry analysis (reference value: 93.3 %); assay type: functional; settings: read-out: Activity; summary of the method: as §1
HepG2 [9] = experiment: Induction of apoptosis in human HepG2 cells assessed as late apoptotic cells at 1 uM incubated for 24 hrs by annexin V-FITC and PI staining based flow cytometry analysis (reference value: 4.8 %); assay type: functional; summary of the method: as §1
HepG2 [10] = experiment: Induction of apoptosis in human HepG2 cells assessed as early apoptotic cells at 1 uM incubated for 24 hrs by annexin V-FITC and PI staining based flow cytometry analysis (reference value: 0.2 %); assay type: functional; summary of the method: as §1
SMMC-7721 [11] = experiment: Induction of apoptosis in human SMMC-7721 cells incubated for 24 hrs by annexin V-FITC and PI staining based flow cytometry analysis; assay type: functional, cell-based; settings: dose 1-4 µM; summary of the method: as §1
HepG2 [12] = experiment: Inhibition of NF-kappaB in human HepG2 cells assessed as reduction in TNFalpha-induced p65 nuclear translocation at 4 uM pretreated with LPS for 15 mins followed by compound addition and measured after 2 hrs by DAPI staining based fluorescence microscopy; assay type: cell-based; settings: time 135.0 min, in the assay text read “pretreated with TNF-alpha” for “pretreated with LPS”
Summary of the method: as §2, with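 “HepG2” for “RAW264.7”, “TNF-α (10 ng/mL)” for “LPS (1 µg/mL)”, “DAPI; p65 location” for “DAPI for 15 min;”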

## Cl.NC1=NC(c2cccc(F)c2)C2=C(N1)/C(=C/c1cccc(F)c1)CN(S(=O)(=O)c1ccc(C(F)(F)F)cc1)C2 (configuration not stated)
HepG2 [1]
  viability at 1 µM: 35.3%
RAW264.7 [2]
  inhibition: Active
HepG2 [3]
  Activity: 18.5%
RAW264.7 [4]
  inhibition at 5 µM: 88.5%
HepG2 [5]
  viability at 4 µM: 30.6%
SMMC-7721 [6]
  viability at 4 µM: 66.5%
RAW264.7 [7]
  inhibition: Active
SMMC-7721 [8]
  viability at 1 µM: 80.8%
HepG2 [9]
  Activity: 10.5%
HepG2 [10]
  Activity: 53.4%
SMMC-7721 [11]
  Activity: Dose-dependent effect
HepG2 [12]
  inhibition: Active

From ChEMBL document CHEMBL4680257, “Discovery of novel NF-кB inhibitor based on scaffold hopping: 1,4,5,6,7,8-hexahydropyrido[4,3-d]pyrimidine” (Eur J Med Chem, 2020)
